From ChEMBL document CHEMBL4732095, “Novel naphthylamide derivatives as dual-target antifungal inhibitors: Design, synthesis and biological evaluation” (Eur J Med Chem, 2021)
Activity calls are given as the source filed them. No cut-off for these calls is given here.

Tests used:
[1] = Stability in human plasma assessed as compound remaining incubated for 120 mins; format: ADME, cell-free; conditions: read-out: Stabilty
Outline: (§1)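 Compound incubated in human plasma. Percent remaining measured at 60 and 120 min.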

Candida albicans SC5314 [2] = experiment: Inhibition of SE/CYP51 in Candida albicans ATCC SC5314 assessed as unknown sterol level at 4 ug/ml incubated for 48 hrs by LC/MS analysis (reference value: 3.5 %); set-up: scale not given: the % may be the effect or the level left; conditions: dose 4.0 µg/ml
Outline: (§2)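 C. albicans SC5314 cells exposed to compound at 0.125, 0.5 or 4 μg/mL for 48 h, alongside untreated, fluconazole and naftifine controls. Sterols (ergosterol, squalene, lanosterol, eburicol, unknown) analysed by LC-MS. Each component expressed as percentage of total sterols from peak area ratios.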

Candida albicans SC5314 [3] = experiment: Inhibition of SE/CYP51 in Candida albicans ATCC SC5314 assessed as eburicol level at 0.5 ug/ml incubated for 48 hrs by LC/MS analysis (reference value: 1.4 %); set-up: scale not given: the % may be the effect or the level left; conditions: dose 0.5 µg/ml; outline: as §2
[4] = Stability in human plasma assessed as compound remaining incubated for 60 mins; format: ADME, cell-free; conditions: read-out: Stabilty; outline: as §1
Candida albicans [5] = experiment: Antifungal activity against fluconazole-resistant Candida albicans 901 assessed as inhibition of microbial growth by NCCLS protocol based method; format: functional
[6] = Toxicity in mouse infected with Candida albicans SC5314 assessed as change in body weight administered via abdomen for 7 days; conditions: in vivo, ip, 168 h, time 7 day
Outline: (§3)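 Mice infected with C. albicans SC5314 by subcutaneous abdominal injection, then randomized into saline, and two compound-treated groups. Treatment given by abdominal injection for 7 days, with body weight monitored. Heart, liver, spleen, lung, kidney and infected abdominal tissue harvested for H&E histology.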

[7] = Toxicity in mouse infected with Candida albicans SC5314 assessed as change in liver morphology administered via abdomen for 7 days by H and E staining based histological analysis; conditions: in vivo, ip, 168 h, time 7 day; outline: as §3
Candida albicans [8] = experiment: Antifungal activity against Candida albicans ATCC SC5314 assessed as reduction in cell division at 10 nM/mL by polarizing microscopy; format: functional, organism-based; conditions: dose 10.0 nmol/ml
Outline: (§4)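 C. albicans ATCC SC5314 observed by polarizing microscopy over treatment time. Untreated, fluconazole- and naftifine-treated control groups were included. Cell density, dividing cells and cell fracture were assessed, with cell counts taken per field.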

Candida tropicalis = experiment: Antifungal activity against Candida tropicalis ATCC 1369 assessed as inhibition of microbial growth by NCCLS protocol based method; format: functional
Outline: (§5)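 Broth MIC50 determined following NCCLS guidelines in Sabouraud medium, with fungal suspension in 24-well format. Compound tested at 0.0625, 0.125, 0.5, 1, 2, 4, 8 and 16 μg/mL. Plates cultured statically at 35 °C. MIC50 is the lowest concentration giving 50% growth inhibition. Naftifine and fluconazole served as positive controls.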

Candida albicans SC5314 [9] = experiment: Inhibition of SE/CYP51 in Candida albicans ATCC SC5314 assessed as squalene level at 0.5 ug/ml incubated for 48 hrs by LC/MS analysis; set-up: scale not given: the % may be the effect or the level left; conditions: dose 0.5 µg/ml; outline: as §2
[10] = Toxicity in mouse infected with Candida albicans SC5314 assessed as change in kidney morphology administered via abdomen for 7 days by H and E staining based histological analysis; conditions: in vivo, ip, 168 h, time 7 day; outline: as §3
Candida albicans [11] = experiment: Antifungal activity against fluconazole-resistant Candida albicans 632 assessed as inhibition of microbial growth by NCCLS protocol based method; format: functional
[12] = Toxicity in mouse infected with Candida albicans SC5314 assessed as change in spleen morphology administered via abdomen for 7 days by H and E staining based histological analysis; conditions: in vivo, ip, 168 h, time 7 day; outline: as §3
Candida albicans SC5314 [13] = experiment: Inhibition of SE/CYP51 in Candida albicans ATCC SC5314 assessed as ergosterol level at […] ug/ml incubated for 48 hrs by LC/MS analysis (reference value: 95.1 %); set-up: scale not given: the % may be the effect or the level left; conditions: dose 0.125 µg/ml
[14] = Toxicity in mouse infected with Candida albicans SC5314 assessed as change in lung morphology administered via abdomen for 7 days by H and E staining based histological analysis; conditions: in vivo, ip, 168 h, time 7 day; outline: as §3
[15] = Inhibition of Candida albicans ATCC SC5314 SE incubated for 30 mins by spectrophotometric method
Outline: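 Enzymes (SE, CYP51) extracted from C. albicans SC5314 using kits. 50 µg enzyme incubated with varying compound concentrations for 30 min at 37 °C in Tris pH 7.4, KCl, MgCl2, 2 mM NADPH, with squalene or eburicol as substrate. Reaction stopped with acetonitrile and centrifuged. Eburicol consumption (CYP51) read by HPLC. Squalene, after sulfuric acid/formaldehyde derivatization, read at 400 nm (SE). IC50 reported.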

Pichia kudriavzevii = experiment: Antifungal activity against Candida krusei ATCC 6258 assessed as inhibition of microbial growth by NCCLS protocol based method; format: functional; outline: as §5
Candida albicans SC5314 [16] = experiment: Inhibition of SE/CYP51 in Candida albicans ATCC SC5314 assessed as ergosterol level at 4 ug/ml incubated for 48 hrs by LC/MS analysis (reference value: 95.1 %); set-up: scale not given: the % may be the effect or the level left; conditions: dose 4.0 µg/ml; outline: as §2
Nakaseomyces glabratus = experiment: Antifungal activity against Candida glabrata ATCC 0001 assessed as inhibition of microbial growth by NCCLS protocol based method; format: functional; outline: as §5
Candida albicans [17] = experiment: Antifungal activity against fluconazole-resistant Candida albicans 904 assessed as inhibition of microbial growth by NCCLS protocol based method; format: functional
Candida albicans [18] = experiment: Antifungal activity against Candida albicans ATCC SC5314 assessed as induction of cell fracture at 10 nM/mL by polarizing microscopy; format: functional, organism-based; conditions: dose 10.0 nmol/ml; outline: as §4
[19] = Renal toxicity in mouse infected with Candida albicans SC5314 assessed as effect on blood urea nitrogen level administered via abdomen for 7 days (reference value: 6.8 +/-0.4 mmol/L); conditions: in vivo, ip, 168 h, time 7 day
Candida albicans SC5314 [20] = experiment: Inhibition of SE/CYP51 in Candida albicans ATCC SC5314 assessed as squalene level at 4 ug/ml incubated for 48 hrs by LC/MS analysis; set-up: scale not given: the % may be the effect or the level left; conditions: dose 4.0 µg/ml; outline: as §2
[21] = Hepatotoxicity in mouse infected with Candida albicans SC5314 assessed as effect on alanine aminotransferase level in plasma administered via abdomen for 7 days (reference value: 105 +/- 8.3 IU/L); format: toxicity; conditions: ip, 168 h, time 7 day
Candida albicans [22] = experiment: Antifungal activity against fluconazole-resistant Candida albicans CaR assessed as inhibition of microbial growth by NCCLS protocol based method; format: functional
Candida albicans SC5314 [23] = experiment: Inhibition of SE/CYP51 in Candida albicans ATCC SC5314 assessed as eburicol level at 4 ug/ml incubated for 48 hrs by LC/MS analysis (reference value: 1.4 %); set-up: scale not given: the % may be the effect or the level left; conditions: dose 4.0 µg/ml; outline: as §2
Candida albicans SC5314 [24] = experiment: Inhibition of SE/CYP51 in Candida albicans ATCC SC5314 assessed as lanosterol level at 0.5 ug/ml incubated for 48 hrs by LC/MS analysis; set-up: scale not given: the % may be the effect or the level left; conditions: dose 0.5 µg/ml; outline: as §2
Candida albicans [25] = experiment: Antifungal activity against fluconazole-resistant Candida albicans 17# assessed as inhibition of microbial growth by NCCLS protocol based method; format: functional
Candida albicans SC5314 [26] = experiment: Inhibition of SE/CYP51 in Candida albicans ATCC SC5314 assessed as lanosterol level at 0.125 ug/ml incubated for 48 hrs by LC/MS analysis; set-up: scale not given: the % may be the effect or the level left; conditions: dose 0.125 µg/ml
Outline: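 C. albicans ATCC SC5314 cells exposed to drug at 0.125, 0.5 or 4 μg/mL for 48 h, alongside an untreated control. Sterols were extracted and analysed by LC-MS. Ergosterol, squalene, lanosterol, eburicol and unknown sterols are each given as % of total sterols, calculated from the peak area ratio of each component.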

Candida albicans [27] = experiment: Antifungal activity against Candida albicans ATCC SC5314 assessed as reduction in size of fungal cells (reference value: 8.29 micrometer); format: functional

| Compound | remaining at 2 h [1] [%] | Activity (Candida albicans SC5314 [2]) [%] | Activity (Candida albicans SC5314 [3]) [%] | remaining at 1 h [4] [%] | MIC50 (Candida albicans [5]) [µg/mL] | Activity [6] | Activity [7] | Activity (Candida albicans [8]) | MIC50 (Candida tropicalis) [µg/mL] | Activity (Candida albicans SC5314 [9]) [%] | Activity [10] | MIC50 (Candida albicans [11]) [µg/mL] | Activity [12] | Activity (Candida albicans SC5314 [13]) [%] | Activity [14] | IC50 [15] [nM] | MIC50 (Pichia kudriavzevii) [µg/mL] | Activity (Candida albicans SC5314 [16]) [%] | MIC50 (Nakaseomyces glabratus) [µg/mL] | MIC50 (Candida albicans [17]) [µg/mL] | also measured |
| --- | --- | --- | --- | --- | --- | --- | --- | --- | --- | --- | --- | --- | --- | --- | --- | --- | --- | --- | --- | --- | --- |
| O=C(NC(Cn1ccnc1)C(=O)NCc1ccncc1)c1ccc2ccccc2c1 (stereo not given) | 91.6 | 6.1 | 37.9 | 94.5 | 4 | Non-Toxic | Non-Toxic | Active | 0.25 | 14.5 | Non-Toxic | 8 | Non-Toxic | 68.4 | Non-Toxic | 685 | 0.25 | 13.2 | 0.125 | > 16 | Activity (Candida albicans [18]): Active; Activity [19]: 7.3 mmol/L; Activity (Candida albicans SC5314 [20]): 20.5%; Activity [21]: 102 IU/L; MIC50 (Candida albicans [22]): 8 µg/mL; Activity (Candida albicans SC5314 [23]): 49.3%; Activity (Candida albicans SC5314 [24]): 7.2%; MIC50 (Candida albicans [25]): 4 µg/mL; Activity (Candida albicans SC5314 [26]): 3.8%; Activity (Candida albicans [27]): 7.53 um |
| CC(NC(=O)c1cccc2ccccc12)C(=O)NC(Cn1ccnc1)C(=O)c1ccccc1 (stereo not given) | 92.1 | 6.2 | 34 | 96.3 | 4 | Non-Toxic | Non-Toxic | Active | 0.125 | 21.6 | Non-Toxic | 8 | Non-Toxic | 66.4 | Non-Toxic | 961 | 0.25 | 10.8 | 0.25 | 4 | Activity (Candida albicans [18]): Active; Activity [19]: 6.4 mmol/L; Activity (Candida albicans SC5314 [20]): 27.9%; Activity [21]: 106 IU/L; MIC50 (Candida albicans [22]): 4 µg/mL; Activity (Candida albicans SC5314 [23]): 42.6%; Activity (Candida albicans SC5314 [24]): 8.7%; MIC50 (Candida albicans [25]): 2 µg/mL; Activity (Candida albicans SC5314 [26]): 2.8%; Activity (Candida albicans [27]): 7.51 um |
